According to ChEMBL document CHEMBL1123228, “Enantiomers of 3-(3,4-dihydroxyphenyl)- and 3-(3-hydroxyphenyl)-N-n-propylpiperidine: central pre- and postsynaptic dopaminergic effects and pharmacokinetics” (J Med Chem, 1986):

Columns and labels:
D(1A) dopamine receptor = D(1A) dopamine receptor (Rattus norvegicus, UniProt P18901); experiment: In vitro affinity against Dopamine receptor D1 using [3H]SCH-23390 radioligand in rat striatal homogenate.
Rattus norvegicus [1] = experiment: Level of compound in rat cortex in the absence of tropolone at dose 40 umol/kg; type: functional, organism-based
Procedure, shortened: (§1)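 Female Wistar rats (170–200 g), compound sc in saline (1 mL/kg), killed 60 min later, with or without tropolone (50 mg/kg ip) before dosing. Striatum, cerebellum and cortex were extracted in perchloric acid, cleaned on Sephadex G10 and analysed by HPLC-ECD (pH 4.0, 15% methanol, 600 mV). Recovery-corrected, n = 3.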

Rattus norvegicus [2] = organism: Rattus norvegicus; experiment: Dopa accumulation was evaluated in corpus striatum of male Sprague-Dawley rat; type: functional
Procedure, shortened: (§2)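 Male Sprague-Dawley rats, 200–300 g; drug in saline given sc after NSD 1015 decarboxylase inhibition; Dopa measured by HPLC with electrochemical detection. Dose-response curves from four to six dose levels per substance and brain area; ED50 estimated as the dose giving half-maximal decrease of Dopa level.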

Rattus norvegicus [3] = experiment: Level of compound in rat striatum at dose 40 umol/kg; type: functional, organism-based; procedure, shortened: as §1
Rattus norvegicus [4] = experiment: Level of compound in rat cortex at dose 40 umol/kg; type: functional, organism-based; procedure, shortened: as §1
D(2) dopamine receptor = D(2) dopamine receptor (Rattus norvegicus, UniProt P61169); experiment: In vitro affinity against Dopamine receptor D2 using [3H]DP-5,6-ADTN radioligand in rat striatal homogenate.
Sequence of D(2) dopamine receptor (P61169 whole entry): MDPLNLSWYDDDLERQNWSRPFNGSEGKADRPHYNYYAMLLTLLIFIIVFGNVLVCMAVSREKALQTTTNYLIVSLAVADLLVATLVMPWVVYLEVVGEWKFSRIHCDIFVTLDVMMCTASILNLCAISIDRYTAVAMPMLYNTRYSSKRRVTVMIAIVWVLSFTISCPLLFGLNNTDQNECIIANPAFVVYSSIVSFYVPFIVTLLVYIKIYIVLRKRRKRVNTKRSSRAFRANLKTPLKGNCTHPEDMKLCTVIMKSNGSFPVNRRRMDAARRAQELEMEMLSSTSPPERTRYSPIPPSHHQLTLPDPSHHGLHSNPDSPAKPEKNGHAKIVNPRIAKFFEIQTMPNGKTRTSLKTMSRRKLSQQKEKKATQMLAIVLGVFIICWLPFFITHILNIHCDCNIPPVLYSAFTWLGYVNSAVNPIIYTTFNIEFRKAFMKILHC

Rattus norvegicus [5] = experiment: Motor activity effect in reserpinized rat at 50 umol/kg, sc expressed as accumulation counts 0-30 min after treatment; type: functional
Procedure, shortened: (§3)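 Male Sprague-Dawley rats given reserpine 5 mg/kg ip 18 h before; some also given tropolone 50 mg/kg 30 min before. Compound given sc in the neck, or ip where stated. Locomotion recorded by photocell motility meters, one rat per cage, as accumulated counts over 0–30 min, mean ± SEM.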

Rattus norvegicus [6] = experiment: Level of compound in rat striatum in the absence of tropolone at dose 40 umol/kg; type: functional, organism-based; procedure, shortened: as §1
Rattus norvegicus [7] = experiment: Level of compound in rat cortex by pretreatment of tropolone (50 mg/kg, ip, 30min) at dose 8 umol/kg; type: functional, organism-based; procedure, shortened: as §1
Rattus norvegicus [8] = experiment: Level of compound in rat cerebellum by pretreatment of tropolone (50 mg/kg, ip, 30min) at dose 40 umol/kg; type: functional, organism-based; procedure, shortened: as §1
[9] = system: catechol-O-methyl transferase; experiment: Michaelis-Menten constant was measured for O-methylation (probably meta) by catechol-O-methyl transferase; type: ADME
Procedure, shortened: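 Crude rat liver COMT (105000g supernatant) at 37°C for 15 min with 0.1–0.00125 mM substrate, S-adenosyl-L-methionine, 10 mM MgCl2 and 50 mM phosphate pH 7.4 (final). Reaction stopped with perchloric acid; O-methyl product measured by HPLC-ECD. Km from Lineweaver-Burk plots, four experiments, each concentration in triplicate.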

Rattus norvegicus [10] = experiment: Level of compound in rat cortex at dose 8 umol/kg; type: functional, organism-based; procedure, shortened: as §1
Rattus norvegicus [11] = experiment: Level of compound in rat cerebellum in the absence of tropolone at dose 40 umol/kg; type: functional, organism-based; procedure, shortened: as §1
Rattus norvegicus [12] = experiment: Level of compound in rat striatum at dose 8 umol/kg; type: functional, organism-based; procedure, shortened: as §1
Rattus norvegicus [13] = organism: Rattus norvegicus; experiment: Maximal cAMP production in rat striatal homogenates.; type: functional
Procedure, shortened: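 cAMP formation in rat striatal homogenates was read with an automated adenylate cyclase assay.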

Rattus norvegicus [14] = experiment: Motor activity effect in reserpinized rat with tropolone pretreatment at 5 umol/kg, sc expressed as accumulation counts 0-30 min after treatment; type: functional; procedure, shortened: as §3
Rattus norvegicus [15] = experiment: Presynaptic activity at the level of DA metabolism was determined at dose 45 umol/kg on striatal level of HVA; type: functional
Procedure, shortened: (§4)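 Female Wistar rats given 45 μmol/kg sc; striatal DOPAC and HVA measured by HPLC with electrochemical detection, compared with saline controls by Student's t test.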

Rattus norvegicus [16] = experiment: Level of compound in rat cerebellum by pretreatment of tropolone (50 mg/kg, ip, 30min) at dose 8 umol/kg; type: functional, organism-based; procedure, shortened: as §1
[17] = Ratio of Vmax/Km was measured; type: ADME
Procedure, shortened: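 Crude COMT from rat liver (KCl homogenate, 105000g supernatant). Incubated at 37 °C in 50 mM phosphate buffer pH 7.4 with 10 mM MgCl2, S-adenosyl-L-methionine ([…] as printed), and substrate at 0.1–0.00125 mM (final concentrations), 15 min. Stopped with perchloric acid; the O-methylated product was measured by HPLC-electrochemical detection. Km and Vmax from Lineweaver-Burk plots of four experiments, each concentration run in triplicate.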

[18] = Michaelis-Menten constant was measured against adenylate cyclase stimulation of cAMP formation in striatal homogenates; type: ADME, tissue-based; conditions: tissue homogenate
Rattus norvegicus [19] = experiment: Level of compound in rat cortex in the absence of tropolone at dose 8 umol/kg; type: functional, organism-based; procedure, shortened: as §1
Rattus norvegicus [20] = experiment: Level of compound in rat striatum by pretreatment of tropolone (50 mg/kg, ip, 30min) at dose 40 umol/kg; type: functional, organism-based; procedure, shortened: as §1
Rattus norvegicus [21] = experiment: Level of compound in rat cerebellum at dose 8 umol/kg; type: functional, organism-based; procedure, shortened: as §1
Rattus norvegicus [22] = organism: Rattus norvegicus; experiment: Dopa accumulation was evaluated in limbic system of male Sprague-Dawley rat; type: functional; procedure, shortened: as §2
Rattus norvegicus [23] = experiment: Level of compound in rat striatum by pretreatment of tropolone (50 mg/kg, ip, 30min) at dose 8 umol/kg; type: functional, organism-based; procedure, shortened: as §1
Rattus norvegicus [24] = experiment: Presynaptic activity at the level of DA metabolism was determined at dose 45 umol/kg on striatal level of DOPAC; type: functional; procedure, shortened: as §4
Rattus norvegicus [25] = experiment: Level of compound in rat cerebellum at dose 40 umol/kg; type: functional, organism-based; procedure, shortened: as §1
Rattus norvegicus [26] = experiment: Level of compound in rat cortex by pretreatment of tropolone (50 mg/kg, ip, 30min) at dose 40 umol/kg; type: functional, organism-based; procedure, shortened: as §1
Rattus norvegicus [27] = experiment: Level of compound in rat cerebellum in the absence of tropolone at dose 8 umol/kg; type: functional, organism-based; procedure, shortened: as §1
Rattus norvegicus [28] = experiment: Level of compound in rat cerebellum at dose 45 umol/kg administered subcutaneously; type: functional, organism-based
Procedure, shortened: (§5)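 Female Wistar rats (170–200 g) given 45 μmol/kg ip or sc, killed 60 min later. Striatum, cerebellum and cortex were frozen and homogenised in 0.1 M perchloric acid, purified on Sephadex G10 and analysed by HPLC-ECD. O-methyl metabolite was read at 27% methanol and 750 mV. Values pmol/g tissue, n = 3.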

Rattus norvegicus [29] = experiment: Level of compound in rat intraperitoneally; type: functional, organism-based
Rattus norvegicus [30] = experiment: Level of compound 5 in rat intraperitoneally; type: functional, organism-based; procedure, shortened: as §5
Rattus norvegicus [31] = experiment: Level of compound in rat cortex at dose 45 umol/kg administered subcutaneously; type: functional, organism-based; procedure, shortened: as §5
Rattus norvegicus [32] = experiment: Level of compound in rat striatum at dose 45 umol/kg administered subcutaneously.; type: functional, organism-based; procedure, shortened: as §5
Rattus norvegicus [33] = experiment: Level of compound in rat cortex at dose 45 umol/kg administered intraperitoneally; type: functional, organism-based; procedure, shortened: as §5
Rattus norvegicus [34] = experiment: Motor activity effect in reserpinized rat at 13 umol/kg, sc expressed as accumulation counts 0-30 min after treatment; type: functional
Rattus norvegicus [35] = experiment: Level of compound 5 in rat cerebellum at dose 45 umol/kg administered subcutaneously; type: functional, organism-based; procedure, shortened: as §5
Rattus norvegicus [36] = experiment: Level of compound in rat cerebellum at dose 45 umol/kg administered intraperitoneally; type: functional, organism-based; procedure, shortened: as §5
Rattus norvegicus [37] = experiment: Level of compound 5 in rat cerebellum at dose 45 umol/kg administered intraperitoneally; type: functional, organism-based; procedure, shortened: as §5
Rattus norvegicus [38] = experiment: Level of compound 5 in rat cortex at dose 45 umol/kg administered subcutaneously; type: functional, organism-based; procedure, shortened: as §5
Rattus norvegicus [39] = experiment: Level of compound 5 in rat striatum at dose 45 umol/kg administered subcutaneously; type: functional, organism-based; procedure, shortened: as §5
Rattus norvegicus [40] = experiment: Level of compound 5 in rat cortex at dose 45 umol/kg administered intraperitoneally; type: functional, organism-based; procedure, shortened: as §5

Sequence of D(1A) dopamine receptor (P18901 whole entry): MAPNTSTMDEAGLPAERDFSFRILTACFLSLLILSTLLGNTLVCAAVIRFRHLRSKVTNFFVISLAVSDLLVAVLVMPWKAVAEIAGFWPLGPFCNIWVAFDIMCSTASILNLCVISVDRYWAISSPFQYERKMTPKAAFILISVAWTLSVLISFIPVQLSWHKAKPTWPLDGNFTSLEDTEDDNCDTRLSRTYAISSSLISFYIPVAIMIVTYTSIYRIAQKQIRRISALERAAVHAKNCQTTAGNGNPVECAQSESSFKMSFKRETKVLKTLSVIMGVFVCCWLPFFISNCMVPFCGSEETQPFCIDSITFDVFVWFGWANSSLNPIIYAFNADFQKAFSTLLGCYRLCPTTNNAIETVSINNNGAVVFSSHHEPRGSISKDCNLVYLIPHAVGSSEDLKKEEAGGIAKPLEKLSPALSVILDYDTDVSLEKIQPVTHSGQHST

CCCN1CCC[C@H](c2ccc(O)c(O)c2)C1
Ki (D(1A) dopamine receptor): 57.8 µM | Level (Rattus norvegicus [1]): 227 pmol/g | ED50 (Rattus norvegicus [2]): 7 µmol/kg | Level (Rattus norvegicus [3]): 6000 pmol/g | Level (Rattus norvegicus [4]): 9540 pmol/g | Ki (D(2) dopamine receptor): 0.011 µM | Motor activity (Rattus norvegicus [5]): 24 | Level (Rattus norvegicus [6]): 112 pmol/g | Level (Rattus norvegicus [7]): 2050 pmol/g | Level (Rattus norvegicus [8]): 7200 pmol/g | Km [9]: 121 µM | Level (Rattus norvegicus [10]): 2750 pmol/g | Level (Rattus norvegicus [11]): 150 pmol/g | Level (Rattus norvegicus [12]): 1620 pmol/g | Production (pM (mg of protein)-1) (Rattus norvegicus [13]): 46 | Motor activity (Rattus norvegicus [14]): 20 | Control (Rattus norvegicus [15]): 49% | Level (Rattus norvegicus [16]): 1910 pmol/g | Ratio [17]: 346 | Km [18]: 65 µM | Level (Rattus norvegicus [19]): 18 pmol/g | Level (Rattus norvegicus [20]): 5850 pmol/g | Level (Rattus norvegicus [21]): 1550 pmol/g | ED50 (Rattus norvegicus [22]): 6.2 µmol/kg | Level (Rattus norvegicus [23]): 1380 pmol/g | Control (Rattus norvegicus [24]): 65% | Level (Rattus norvegicus [25]): 4340 pmol/g | Level (Rattus norvegicus [26]): 8470 pmol/g | Level (Rattus norvegicus [27]): 22 pmol/g

CCCN1CCC[C@H](c2cccc(O)c2)C1
Level (Rattus norvegicus [28]): 15200 pmol/g | Level (Rattus norvegicus [29]): 7040 pmol/g | ED50 (Rattus norvegicus [2]): 1.3 µmol/kg | Level (Rattus norvegicus [30]): 151 pmol/g | Level (Rattus norvegicus [31]): 18300 pmol/g | Level (Rattus norvegicus [32]): 17600 pmol/g | Level (Rattus norvegicus [33]): 7410 pmol/g | Motor activity (Rattus norvegicus [34]): 78 | Level (Rattus norvegicus [35]): 114 pmol/g | Level (Rattus norvegicus [36]): 4910 pmol/g | Level (Rattus norvegicus [37]): 98 pmol/g | Level (Rattus norvegicus [38]): 211 pmol/g | Control (Rattus norvegicus [15]): 32% | Level (Rattus norvegicus [39]): 93 pmol/g | Level (Rattus norvegicus [40]): 243 pmol/g | ED50 (Rattus norvegicus [22]): 1 µmol/kg | Control (Rattus norvegicus [24]): 50%
